# Experimental data pooled from the literature.
# Organism: Escherichia coli
SMILES,test,test system,conditions,endpoint,value
CC1(C)S[C@@H]2[C@H](NC(=O)[C@H](N)c3ccccc3)C(=O)N2[C@H]1C(=O)O,"microbial growth, disc diffusion",,50 µg/disc,inhibition zone,21 mm
Oc1ccc(-c2cc(Cl)sc2Cl)cc1O,microbial growth,AS19,10 h,IC50,6.1 µM
N=C(N)c1ccc(OCc2ccccc2COc2ccc(C(=N)N)cc2)cc1,"microbial growth, broth dilution",W3110,,MIC,> 200 µg/mL
CC1(C)SC2C(NC(=O)C(NC(=O)C3=C(O)C4(CC4)NC3=O)c3ccccc3)C(=O)N2C1C(=O)O (stereo not drawn),"microbial growth, well diffusion",BW25113,200 µM,inhibition zone,10 mm
O=C1C=C(OCc2cn(-c3ccccc3)nn2)C(=O)c2ccccc21,"microbial growth, broth dilution",ATCC25922,,IC50,99.5 µg/mL
COc1c(N2C[C@@H]3CCCN[C@@H]3C2)c(F)cc2c(=O)c(C(=O)O)cn(C3CC3)c12,microbial growth,"ATCC 8739, ATCC8739",,MIC90,0.06 µg/mL
COc1c(C)c(OC)c2c(c1C)OC(c1ccccc1)CC2=O (stereo not drawn),"microbial killing, broth dilution",ATCC25922,,MBC,> 5000 µg/mL
CC1(C)S[C@@H]2[C@H](NC(=O)C(C(=O)O)c3ccccc3)C(=O)N2[C@H]1C(=O)O (stereo partly drawn),"microbial growth, well diffusion",BW25113,200 µM,inhibition zone,15 mm
C#CCCCCCCCCCCCC(O)CC(O)CO (stereo not drawn),"microbial growth, broth dilution",ATCC35218,,IC50,> 200 µg/mL
COc1cc(C=CC(=O)CC(c2ccc(N(C)C)cc2)n2ccnc2)ccc1O (stereo not drawn),"microbial growth, disc diffusion",ATCC25922,500 µg/mL,inhibition zone,8.67 mm
Cc1ccc(C(C)C)cc1OCc1cn(-c2ccc(S(N)(=O)=O)cc2)nn1,"microbial growth, broth dilution",ATCC25922,,IC50,289 µg/mL
CC(C)Oc1c(NC(=O)c2ccc(NC(=O)[C@H](CC(N)=O)NC(=O)c3ccc(NC(=O)c4ccc(C#N)c(F)c4)cc3)cc2)ccc(C(=O)Nc2ccc(C(=O)O)cc2)c1O,microbial growth,DSM1116,,MIC,0.25 µg/mL
CCCCS(=O)(=O)Oc1cccc2cccnc12,"microbial growth, broth dilution",ATCC25922,,IC50,194 µg/mL
O=C(N/N=C/c1ccc([N+](=O)[O-])o1)c1ccc(O)cc1,microbial growth,ATCC35218,,MIC90,0.98 µg/mL
N=C(N)c1cccc(OCc2ccc(COc3cccc(C(=N)N)c3)cc2)c1,"microbial growth, broth dilution",W3110,,MIC,> 200 µg/mL
CC1(C)S[C@@H]2[C@H](NC(=O)[C@H](N)c3ccc(O)cc3)C(=O)N2[C@H]1C(=O)O,"microbial growth, disc diffusion",ATCC25922,250 µg/mL,inhibition zone,11.2 mm
C=CCCCCCCCCCCCC(O)CC(O)CO (stereo not drawn),"microbial growth, broth dilution",ATCC35218,,IC50,> 200 µg/mL
Cc1ccc2nc(-c3ccc([N+](=O)[O-])cc3)[nH]c2c1,"microbial growth, broth dilution",ATCC25922,,MIC,64 µg/mL
O=C(Sc1cccccc1=O)c1cccc(C(F)(F)F)c1,"microbial growth, broth dilution",ATCC35218,,MIC80,19.8 µM
N=C(N)c1ccccc1OCc1cccc(COc2ccccc2C(=N)N)c1,"microbial growth, broth dilution",BW25113,,MIC,> 200 µg/mL
Cc1ccc2nc(-c3cc(Br)ccc3O)[nH]c2c1,"microbial growth, broth dilution",ATCC25922,,MIC,64 µg/mL
CN1CC(O)=C(C(=O)NC(C(=O)NC2C(=O)N3C2SC(C)(C)C3C(=O)O)c2ccccc2)C1=O (stereo not drawn),"microbial growth, well diffusion",BW25113,200 µM,inhibition zone,10.5 mm
O=C(Cc1ccccc1)Sc1cccccc1=O,"microbial growth, broth dilution",ATCC35218,,MIC80,19.8 µM
CCCCCCCCCCCC(=O)Oc1c(C)c(O)c(C(=O)/C=C/c2ccccc2)c(OC)c1C,"microbial killing, broth dilution",ATCC25922,,MBC,> 5000 µg/mL
O=C(N[C@H](CO)[C@H](O)c1ccc([N+](=O)[O-])cc1)C(Cl)Cl,microbial growth,"ATCC 8739, ATCC8739",,MIC90,3.9 µg/mL
Clc1ccc(-c2nc3ccccc3[nH]2)cc1Cl,"microbial growth, broth dilution",ATCC25922,,MIC,32 µg/mL
N=C(N)c1ccccc1OCCCCCOc1ccccc1C(=N)N,"microbial growth, broth dilution",BW25113,,MIC,> 200 µg/mL
CCOC(=O)c1c(N)csc1-c1cn(-c2ccccc2)nc1-c1ccc(C)cc1,"microbial killing, broth dilution",,,MBC,0.125 µg/mL
CC(C)Oc1c(NC(=O)c2ccc(NC(=O)[C@H](CC(N)=O)NC(=O)c3ccc(NC(=O)c4ccc(C#N)cc4)cc3)cc2)ccc(C(=O)NC2CCNCC2)c1O,microbial growth,DSM1116,,MIC,> 64 µg/mL
COc1ccc(-c2nc3ccc(C)cc3[nH]2)cc1OC,"microbial growth, broth dilution",ATCC25922,,MIC,64 µg/mL
N=C(N)c1ccc(OCCC(CCOc2ccc(C(=N)N)cc2)c2ccccc2)cc1 (stereo not drawn),"microbial growth, broth dilution",ATCC25922,,MIC,> 200 µg/mL
O=[N+]([O-])c1ccc(-n2cc(COc3cccc4cccnc34)nn2)cc1,"microbial growth, broth dilution",ATCC25922,,IC50,664 µg/mL
CC(C)Oc1c(NC(=O)c2ccc(NC(=O)[C@H](CC(N)=O)NC(=O)c3ccc(CCNC(=O)c4ccc(C#N)cc4)cc3)cc2)ccc(C(=O)Nc2ccc(C(=O)O)cc2)c1O,microbial growth,DSM1116,,MIC,0.25 µg/mL
O=C(Sc1cccccc1=O)c1ccccc1C(F)(F)F,"microbial growth, broth dilution",ATCC35218,,MIC80,19.8 µM
COc1c(C)c(OS(=O)(=O)c2ccc3ccccc3c2)c(C)c(OS(=O)(=O)c2ccc3ccccc3c2)c1C(=O)/C=C/c1ccccc1,"microbial growth, well diffusion",ATCC25922,5 µg/mL,inhibition zone,12 mm
Cc1ccc(S(=O)(=O)Oc2cc(C(C)C)ccc2C)cc1,"microbial growth, broth dilution",ATCC25922,,IC50,317 µg/mL
COc1cc(C=Cc2cc(-c3ccccc3)nc(O)n2)ccc1O,"microbial growth, disc diffusion",ATCC25922,250 µg/mL,inhibition zone,6 mm
Cc1ccc2nc(-c3ccc([N+](=O)[O-])cc3)n(Cc3ccccc3)c2c1,"microbial growth, broth dilution",ATCC25922,,MIC,64 µg/mL
COc1ccc(-n2cc(COC3=CC(=O)c4ccccc4C3=O)nn2)cc1,"microbial growth, broth dilution",ATCC25922,,IC50,314 µg/mL
CC(C)Oc1c(NC(=O)c2ccc(NC(=O)[C@H](CC(N)=O)NC(=O)c3cccc(NC(=O)c4ccc(C#N)cc4)c3)cc2)ccc(C(=O)Nc2ccc(C(=O)O)cc2)c1O,microbial growth,DSM1116,,MIC,> 64 µg/mL
NS(=O)(=O)c1ccc(-n2cc(COc3cccc4cccnc34)nn2)cc1,"microbial growth, broth dilution",ATCC25922,,IC50,880 µg/mL
COc1c(C)c(OS(=O)(=O)c2ccc3ccccc3c2)c(C)c(O)c1C(=O)/C=C/c1ccccc1,"microbial killing, broth dilution",ATCC25922,,MBC,> 5000 µg/mL
O=C1C=C(O)C(=O)c2ccccc21,"microbial growth, broth dilution",ATCC25922,,IC50,179 µg/mL
N=C(N)c1ccccc1OCc1ccccc1COc1ccccc1C(=N)N,microbial growth,BW25113,,MIC,> 200 µg/mL
C=CCOc1c(C)c(O)c(C(=O)/C=C/c2ccccc2)c(OC)c1C,"microbial killing, broth dilution",ATCC25922,,MBC,> 5000 µg/mL
